{"data": "Experimental data from different studies", "matrix": "plasma", "note": "Lines come from different studies, so protocols differ."}
{"Structure (SMILES)": "Cn1cc(-c2ccc(S(=O)(=O)[C@@H]3C[C@@H](C(=O)NC4(C#N)CC4)N(C(=O)C4(C(F)(F)F)CC4)C3)c(C(F)(F)F)c2)cn1", "host": "human", "route": "oral", "dose": "300 mg", "setting": "single dose, fasted, healthy volunteers", "Cmax": "1070 ng/mL"}
{"Structure (SMILES)": "COCCOc1cnc2ccn([C@H](C)c3nnc4c(F)cc(-c5cnn(C)c5)cn34)c(=O)c2c1", "host": "human", "route": "oral", "dose": "400 mg", "setting": "multiple doses, once daily, patients", "Cmax": "5140 ng/mL"}
{"Structure (SMILES)": "CC(C)n1cc(C#N)c2cc(-n3cc(C(=O)O)cn3)ccc21", "host": "human", "route": "oral", "dose": "25 mg", "setting": "single dose, fasted, healthy volunteers", "Cmax": "978 ng/mL"}
{"Structure (SMILES)": "CCc1nc2c(C)cc(N3CCN(CC(=O)N4CC(O)C4)CC3)cn2c1N(C)c1nc(-c2ccc(F)cc2)c(C#N)s1", "host": "human", "route": "oral", "dose": "300 mg", "setting": "single dose, fed, healthy volunteers", "Cmax": "3800 ng/mL"}
{"Structure (SMILES)": "C[C@@]1(c2cc(NC(=O)c3ccc(C#N)cn3)ccc2F)C=CSC(N)=N1", "host": "human", "route": "oral", "dose": "10 mg", "setting": "single dose", "Cmax": "83.9 ng/mL"}
{"Structure (SMILES)": "CO[C@H]1CC[C@H](N2C(=O)CNc3ncc(-c4ccc(C(C)(C)O)nc4)nc32)CC1", "host": "human", "route": "oral", "dose": "45 mg", "setting": "multiple doses, patients", "Cmax": "417 ng/mL"}
{"Structure (SMILES)": "Cc1ccc(C(=O)N(CCCN)[C@@H](c2oc3cc(Cl)ccc3c(=O)c2Cc2ccccc2)C(C)C)cc1", "host": "human", "route": "intravenous", "dose": "6 mg/m²", "setting": "single dose, patients, infusion", "Cmax": "817 ng/mL"}
{"Structure (SMILES)": "CCn1c(=O)c(-c2cc(NC(=O)Nc3ccccc3)c(F)cc2Br)cc2cnc(NC)cc21", "host": "human", "route": "oral", "dose": "100 mg", "setting": "single dose, patients", "Cmax": "500 ng/mL"}
{"Structure (SMILES)": "FC(F)(F)c1ccc(CNc2ccc(Cc3c[nH]c4ncc(Cl)cc34)cn2)cn1", "host": "human", "route": "oral", "dose": "800 mg", "setting": "multiple doses, patients", "Cmax": "6780 ng/mL"}
{"Structure (SMILES)": "CC(C)(O)c1ccccc1-c1ccc2[nH]c(/C=C/c3ccc(C(F)(F)F)cc3)nc2c1", "host": "male human", "route": "oral", "dose": "30 mg", "setting": "single dose, fasted, healthy volunteers", "Cmax": "91.8 ng/mL"}
{"Structure (SMILES)": "CC(C)(Sc1ccncc1-c1ccc(C#N)c2ccccc12)C(=O)O", "host": "male human", "route": "oral", "dose": "20 mg", "setting": "single dose, fasted, healthy volunteers", "Cmax": "384 ng/mL"}
{"Structure (SMILES)": "COc1ccc([C@@H]2CN(C(=O)[C@@H](O)CO)C[C@@]2(C)[C@@H](C)O)cc1OC1CN(c2ccc(C)cn2)C1", "host": "human", "route": "oral", "dose": "40 mg", "setting": "single dose, healthy volunteers", "Cmax": "799 ng/mL"}
{"Structure (SMILES)": "COc1cc(C(=O)NC2CCN(C)CC2)c(F)cc1Nc1ncc(C(F)(F)F)c(Oc2cccc3c2C(=O)N(C)C3)n1", "host": "human", "route": "oral", "dose": "300 mg", "setting": "multiple doses, once daily, steady state, patients", "Cmax": "5.06 µM"}
